{"source": "paper PMC7496893", "about": "(Clinical Pharmacology in Drug Development, 2019)", "key": {"[1]": {"format": "in vivo, human (Japanese subjects)", "conditions": "for CL/F: single oral 150 mg, mean (SD)", "outline": "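Open-label parallel-group study with planned 8 per group: normal, Child-Pugh A (5–6 points) or B (7–9 points). Subjects took one 150 mg tablet with 150 mL water after an overnight fast. Blood was drawn predose, at 15 min, every 30 min to 2 h, then at 3–72 h. Plasma parent was measured by validated LC-MS/MS (LLOQ 0.25 ng/mL, linear 0.25–500 ng/mL). GMR and 90% CI came from a mixed model with hepatic group as a fixed effect.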"}, "[2]": {"conditions": "cited from earlier work"}, "[3]": {"system": "organic anion transporting polypeptide 1B1", "conditions": "peficitinib with rosuvastatin; cited from earlier work"}, "P-glycoprotein": {"system": "P-glycoprotein", "conditions": "verapamil (P-glycoprotein inhibitor); cited from earlier work"}, "Safety assessment": {"assay": "Safety assessment", "format": "in vivo, human (Japanese subjects)", "conditions": "for tolerability: non-RA subjects with normal, mild or moderate hepatic impairment, single oral dose", "outline": "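The safety set was every subject dosed with one 150 mg tablet after an overnight fast, assessed throughout the study. TEAEs were events that started or worsened after dosing, coded with Japanese MedDRA J16.0. Assessments also covered vital signs, ECG, hematology, biochemistry, urinalysis and liver tests: ALP, ALT, γ-GTP, total bilirubin and AST.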"}, "rheumatoid arthritis": {"system": "rheumatoid arthritis", "conditions": "daily doses of 100 mg and 150 mg; cited from earlier work"}}, "note": "Entries after “also recorded” stand apart in the source; their conditions may differ. Where two headings read alike, the source gives them in different places. Marks after values point to notes of the source that are not given here.", "data": [{"compound": "NC(=O)c1cnc2[nH]ccc2c1N[C@@H]1[C@@H]2CC3C[C@H]1C[C@@](O)(C3)C2", "note": "[Peficitinib]", "values": [{"measurement": "GMR Impaired/Normal (90% CI), Cmax", "setting": "[1]; mild hepatic impairment vs normal hepatic function", "result": "1.04 (0.71, 1.53) %"}, {"measurement": "GMR Impaired/Normal (90% CI), Cmax", "setting": "[1]; mild hepatic impairment vs normal hepatic function, listed as peficitinib", "result": "1.04 (90% CI: 0.71, 1.53)"}, {"measurement": "increase in geometric mean Cmax", "setting": "[1]; moderate hepatic impairment versus normal hepatic function", "result": 82, "unit": "%"}, {"measurement": "GMR Impaired/Normal (90% CI), Cmax", "setting": "[1]; moderate hepatic impairment vs normal hepatic function", "result": "1.82 (1.24, 2.69) %"}, {"measurement": "GMR Impaired/Normal (90% CI), Cmax", "setting": "[1]; moderate hepatic impairment vs normal hepatic function, listed as peficitinib", "result": "1.82 (90% CI: 1.24, 2.69)"}, {"measurement": "exposure", "setting": "[1]; moderately impaired vs normal hepatic function, in words", "result": "higher exposure"}, {"measurement": "CL/F", "setting": "[1]; mild hepatic impairment", "result": "121.3 (54.89) L/h"}, {"measurement": "CL/F", "setting": "[1]; moderate hepatic impairment", "result": "74.51 (32.28) L/h"}, {"measurement": "CL/F", "setting": "[1]; normal hepatic function", "result": "134.9 (25.77) L/h"}, {"measurement": "dose proportionality", "setting": "[2]; multiple doses from 30 mg twice daily to 100 mg twice daily", "result": "Dose proportionality was shown"}, {"measurement": "plasma levels reached steady state", "setting": "[2]; multiple dosing, healthy subjects", "result": "≤ 3", "unit": "days"}, {"measurement": "dose proportionality", "setting": "[2]; single dose from 3 to 300 mg", "result": "Dose proportionality was shown"}, {"measurement": "changes in the PK profile during coadministration", "setting": "[3]", "result": "did not demonstrate any clinically significant changes"}, {"measurement": "exposure in combination with verapamil", "setting": "P-glycoprotein", "result": "increased exposure"}, {"measurement": "changes from baseline in vital signs, ECG, or clinical laboratory parameters", "setting": "Safety assessment; all subjects", "result": "no clinically significant changes; also recorded: no clinically meaningful changes"}, {"measurement": "deaths", "setting": "Safety assessment; all subjects", "result": "no deaths"}, {"measurement": "serious TEAEs", "setting": "Safety assessment; all subjects", "result": "no serious TEAEs"}, {"measurement": "withdrawal from the study due to a TEAE", "setting": "Safety assessment; all subjects", "result": "no TEAEs leading to withdrawal; also recorded: no subjects withdrew"}, {"measurement": "number of TEAEs considered related to peficitinib", "setting": "Safety assessment; all subjects (N = 24)", "result": "Four"}, {"measurement": "Back pain", "setting": "Safety assessment; mild impairment (n = 8)", "result": "0 n (%)"}, {"measurement": "Blood urine present", "setting": "Safety assessment; mild impairment (n = 8)", "result": "1 (12.5) n (%)"}, {"measurement": "Diarrhea", "setting": "Safety assessment; mild impairment (n = 8)", "result": "1 (12.5) n (%)"}, {"measurement": "Hypotension", "setting": "Safety assessment; mild impairment (n = 8)", "result": "0 n (%)"}, {"measurement": "Nausea", "setting": "Safety assessment; mild impairment (n = 8)", "result": "0 n (%)"}, {"measurement": "TEAEs, Overall", "setting": "Safety assessment; mild impairment (n = 8)", "result": "1 (12.5) ^b n (%)"}, {"measurement": "Back pain", "setting": "Safety assessment; moderate impairment (n = 8)", "result": "0 n (%)"}, {"measurement": "Blood urine present", "setting": "Safety assessment; moderate impairment (n = 8)", "result": "0 n (%)"}, {"measurement": "Diarrhea", "setting": "Safety assessment; moderate impairment (n = 8)", "result": "0 n (%)"}, {"measurement": "Hypotension", "setting": "Safety assessment; moderate impairment (n = 8)", "result": "1 (12.5) n (%)"}, {"measurement": "Nausea", "setting": "Safety assessment; moderate impairment (n = 8)", "result": "0 n (%)"}, {"measurement": "TEAEs, Overall", "setting": "Safety assessment; moderate impairment (n = 8)", "result": "1 (12.5) n (%)"}, {"measurement": "tolerability", "setting": "Safety assessment", "result": "well tolerated"}, {"measurement": "tolerability", "setting": "Safety assessment; listed as peficitinib", "result": "generally well tolerated"}, {"measurement": "Back pain", "setting": "Safety assessment; normal function (n = 8)", "result": "1 (12.5) n (%)"}, {"measurement": "Blood urine present", "setting": "Safety assessment; normal function (n = 8)", "result": "0 n (%)"}, {"measurement": "Diarrhea", "setting": "Safety assessment; normal function (n = 8)", "result": "0 n (%)"}, {"measurement": "Hypotension", "setting": "Safety assessment; normal function (n = 8)", "result": "0 n (%)"}, {"measurement": "Nausea", "setting": "Safety assessment; normal function (n = 8)", "result": "1 (12.5) n (%)"}, {"measurement": "TEAEs, Overall", "setting": "Safety assessment; normal function (n = 8), single oral 150 mg", "result": "1 (12.5) ^a n (%)"}, {"measurement": "Back pain", "setting": "Safety assessment; total (N = 24)", "result": "1 (4.2) n (%)"}, {"measurement": "Blood urine present", "setting": "Safety assessment; total (N = 24)", "result": "1 (4.2) n (%)"}, {"measurement": "Diarrhea", "setting": "Safety assessment; total (N = 24)", "result": "1 (4.2) n (%)"}, {"measurement": "Hypotension", "setting": "Safety assessment; total (N = 24)", "result": "1 (4.2) n (%)"}, {"measurement": "Nausea", "setting": "Safety assessment; total (N = 24)", "result": "1 (4.2) n (%)"}, {"measurement": "efficacy and tolerability in RA patients", "setting": "rheumatoid arthritis", "result": "effective and well tolerated"}]}, {"compound": "CC(C)c1nc(N(C)S(C)(=O)=O)nc(-c2ccc(F)cc2)c1/C=C/[C@@H](O)C[C@@H](O)CC(=O)O", "note": "[rosuvastatin, reference compound]", "values": [{"measurement": "changes in the PK profile during coadministration", "setting": "[3]", "result": "did not demonstrate any clinically significant changes"}]}]}
